From publication PMC4532346 (Drug Design, Development and Therapy, 2015)
Like-named read-outs stand apart in the source and are kept apart here.

Tests used:
CYP1A2 = biological target: T1, CYP1A2 (Homo sapiens, UniProt P05177); assay: cytochrome P450 inhibition, CYP1A2; assay type: in vitro ADME
T1 sequence (P05177 1-516): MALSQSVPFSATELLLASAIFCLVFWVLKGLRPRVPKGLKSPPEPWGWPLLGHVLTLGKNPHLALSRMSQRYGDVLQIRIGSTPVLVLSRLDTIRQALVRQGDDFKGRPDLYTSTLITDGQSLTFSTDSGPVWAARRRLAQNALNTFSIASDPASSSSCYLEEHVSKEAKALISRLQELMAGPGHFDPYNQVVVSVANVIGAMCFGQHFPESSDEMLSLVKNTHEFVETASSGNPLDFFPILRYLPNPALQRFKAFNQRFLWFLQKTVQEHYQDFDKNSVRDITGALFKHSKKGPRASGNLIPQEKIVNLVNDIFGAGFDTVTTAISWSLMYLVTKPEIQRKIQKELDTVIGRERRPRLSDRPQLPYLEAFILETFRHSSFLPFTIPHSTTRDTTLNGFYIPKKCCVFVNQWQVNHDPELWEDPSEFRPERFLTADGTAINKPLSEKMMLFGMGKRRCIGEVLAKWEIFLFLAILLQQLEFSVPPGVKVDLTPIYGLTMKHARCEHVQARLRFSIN

CYP2C9 = CYP2C9 (Homo sapiens, UniProt P11712); assay: cytochrome P450 inhibition, CYP2C9; assay type: in vitro ADME
CYP2C19 = CYP2C19 (Homo sapiens, UniProt P33261); assay: cytochrome P450 inhibition, CYP2C19; assay type: in vitro ADME
CYP2D6 = CYP2D6 (Homo sapiens, UniProt P10635); assay: cytochrome P450 inhibition, CYP2D6; assay type: in vitro ADME
CYP3A4 = CYP3A4 (Homo sapiens, UniProt P08684); assay: cytochrome P450 inhibition, CYP3A4; assay type: in vitro ADME
Caco-2 permeability = assay type: in vitro ADME, human; conditions: human
In short: (§1)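 Caco-2 cells grown in DMEM with 10% FBS, penicillin and streptomycin, seeded at 1×10^5 cells/cm2 on Transwell inserts and cultured 22 days at 37°C, 5% CO2. Preincubated 30 min in HBSS–HEPES. Only inserts with lucifer yellow ≤1% used, rechecked after the run. Test compound at 2 and 20 μM (1% DMSO final) added to donor, triplicate, A–B and B–A. Papp and efflux ratio calculated.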

Caco-2 cell monolayer = assay: Caco-2 permeability; assay type: in vitro ADME, human; conditions: Papp(B-A)/Papp(A-B)
In short: as §1

Chain of CYP3A4 (P08684 whole entry): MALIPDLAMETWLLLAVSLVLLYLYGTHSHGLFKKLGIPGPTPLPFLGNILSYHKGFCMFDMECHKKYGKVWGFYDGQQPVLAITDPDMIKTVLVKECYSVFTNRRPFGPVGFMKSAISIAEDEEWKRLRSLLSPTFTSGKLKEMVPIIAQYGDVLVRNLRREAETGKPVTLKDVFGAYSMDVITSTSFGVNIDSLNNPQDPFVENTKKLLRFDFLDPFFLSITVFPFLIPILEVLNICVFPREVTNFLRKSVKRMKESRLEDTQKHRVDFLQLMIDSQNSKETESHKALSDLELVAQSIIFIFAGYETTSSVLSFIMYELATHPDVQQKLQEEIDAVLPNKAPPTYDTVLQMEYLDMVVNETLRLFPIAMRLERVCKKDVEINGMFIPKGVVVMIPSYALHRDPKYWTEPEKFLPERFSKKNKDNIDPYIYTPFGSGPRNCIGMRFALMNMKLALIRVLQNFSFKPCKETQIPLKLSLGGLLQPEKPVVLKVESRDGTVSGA
Chain of CYP2C9 (P11712 whole entry): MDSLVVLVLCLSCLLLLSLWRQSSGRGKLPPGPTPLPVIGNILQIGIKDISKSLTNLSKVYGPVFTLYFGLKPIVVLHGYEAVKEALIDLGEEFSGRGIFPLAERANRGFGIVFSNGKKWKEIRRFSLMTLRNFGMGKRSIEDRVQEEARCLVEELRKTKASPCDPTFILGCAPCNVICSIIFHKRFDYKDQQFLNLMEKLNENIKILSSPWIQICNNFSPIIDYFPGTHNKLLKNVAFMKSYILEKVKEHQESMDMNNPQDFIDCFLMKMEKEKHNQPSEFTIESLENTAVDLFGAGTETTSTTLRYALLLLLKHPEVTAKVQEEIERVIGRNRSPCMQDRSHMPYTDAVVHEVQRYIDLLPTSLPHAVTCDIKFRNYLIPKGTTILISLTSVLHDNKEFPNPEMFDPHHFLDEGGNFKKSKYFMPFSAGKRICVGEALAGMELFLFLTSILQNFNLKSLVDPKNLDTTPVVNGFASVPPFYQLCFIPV
Chain of CYP2C19 (P33261 whole entry): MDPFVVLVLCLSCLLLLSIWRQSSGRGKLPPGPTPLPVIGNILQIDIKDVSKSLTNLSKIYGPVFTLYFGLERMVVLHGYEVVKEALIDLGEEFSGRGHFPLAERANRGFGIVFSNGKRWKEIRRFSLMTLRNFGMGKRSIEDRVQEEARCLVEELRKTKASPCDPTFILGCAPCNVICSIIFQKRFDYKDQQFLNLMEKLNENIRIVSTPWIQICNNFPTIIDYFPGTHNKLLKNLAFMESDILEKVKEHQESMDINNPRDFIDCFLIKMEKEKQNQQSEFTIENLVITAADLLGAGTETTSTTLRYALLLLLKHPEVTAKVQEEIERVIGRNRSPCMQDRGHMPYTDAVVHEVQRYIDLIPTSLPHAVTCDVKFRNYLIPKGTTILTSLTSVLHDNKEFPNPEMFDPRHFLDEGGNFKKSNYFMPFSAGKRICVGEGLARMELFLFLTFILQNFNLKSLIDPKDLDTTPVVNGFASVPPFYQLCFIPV
Chain of CYP2D6 (P10635 whole entry): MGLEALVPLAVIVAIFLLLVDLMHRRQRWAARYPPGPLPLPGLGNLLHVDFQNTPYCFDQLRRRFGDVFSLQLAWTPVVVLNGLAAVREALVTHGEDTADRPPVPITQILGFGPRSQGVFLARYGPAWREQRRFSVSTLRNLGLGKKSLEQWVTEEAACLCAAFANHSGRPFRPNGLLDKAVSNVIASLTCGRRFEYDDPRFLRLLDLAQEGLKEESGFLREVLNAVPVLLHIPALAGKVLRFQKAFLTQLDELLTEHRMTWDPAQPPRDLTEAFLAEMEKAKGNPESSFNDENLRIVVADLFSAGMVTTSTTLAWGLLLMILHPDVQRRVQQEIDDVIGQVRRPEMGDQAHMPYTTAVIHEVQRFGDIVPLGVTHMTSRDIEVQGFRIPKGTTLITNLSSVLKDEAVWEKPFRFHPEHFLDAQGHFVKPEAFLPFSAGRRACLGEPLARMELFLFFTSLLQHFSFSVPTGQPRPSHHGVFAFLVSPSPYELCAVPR

SMILES: COC(=O)c1ccc2c(c1)NC(=O)/C2=C(\Nc1ccc(N(C)C(=O)CN2CCN(C)CC2)cc1)c1ccccc1 [Nintedanib, nintedanib]
- IC50 (CYP1A2): 17.5 µM
- IC50 (CYP2C9): 33 µM
- IC50 (CYP2C9; P450 inhibition IC50, 2C9, probe substrate diclofenac): ≥ 33 µM
- IC50 (CYP2C19): 51.3 µM
- IC50 (CYP2C19; P450 inhibition IC50, 2C19, probe substrate S-mephenytoin): ≥ 33 µM
- IC50 (CYP2D6): 39.7 µM
- IC50 (CYP2D6; P450 inhibition IC50, 2D6, probe substrate dextromethorphan): ≥ 33 µM
- IC50 (CYP3A4): 2.3 µM
- IC50 (CYP3A4; P450 inhibition IC50, 3A4 (Mid), probe substrate midazolam): > 80 µM
- P450 inhibition IC50, 3A4 (Mid) (CYP3A4; probe substrate midazolam): did not show inhibition
- Papp A→B at 120 min, 2 μM (Caco-2 permeability; Caco-2): 0.05 ×10⁻⁶ cm/s
- Papp A→B at 120 min, 20 μM (Caco-2 permeability; Caco-2): 0.29 ×10⁻⁶ cm/s
- Papp B→A at 120 min, 2 μM (Caco-2 permeability; Caco-2): 14.4 ×10⁻⁶ cm/s
- Papp B→A at 120 min, 20 μM (Caco-2 permeability; Caco-2): 22.6 ×10⁻⁶ cm/s
- efflux ratio at 120 min, 2 μM (Caco-2 permeability; Caco-2, Efflux ratio, Caco-2, 2 μM, Papp(B-A)/Papp(A-B)): ~319
- efflux ratio at 120 min, 20 μM (Caco-2 permeability; Caco-2, Efflux ratio, Caco-2, 20 μM, Papp(B-A)/Papp(A-B)): ~78
- Efflux ratio (Caco-2 cell monolayer; Caco-2, 2 μM): 319.81
- Efflux ratio (Caco-2 cell monolayer; Caco-2, 20 μM): 78.24
